# Laboratory results: ChEMBL document CHEMBL4808167, “Design, Synthesis, and Evaluation of Small Molecule Gαq/11 Protein Inhibitors for the Treatment of Uveal Melanoma” (J Med Chem, 2021)
# Calls of active or inactive are those of the source. The rule behind the calls is not given here.
# Columns and labels:
# 921 = assay: Antiproliferative activity against GNAQ knock down human 92.1 cells assessed as inhibition of cell growth at 10 to 15 uM after 72 hrs by CKK8 assay; assay type: functional; settings: dose 10-15 µM
# [1] = Cmax in ICR mouse at 30 mg/kg, po measured upto 24 hrs by LC-MS/MS analysis; assay type: ADME, organism-based; set-up: route oral, dose 30 mg/kg, time <=24; settings: in vivo
# Procedure, shortened: (§1)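 Single dose in male ICR mice, 10 mg/kg iv or 30 mg/kg po, dissolved in 5% DMSO/95% saline. Blood drawn by catheter at 0, 5, 15, 30 min and 1, 2, 4, 6, 8, 24 h. Plasma spun 6800g 6 min at 2−8 °C, stored −80 °C, quantified by LC−MS/MS. Noncompartmental parameters, mean ± SD, n = 6.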
# [2] = MRT(0 to t) in ICR mouse at 10 mg/kg, iv measured upto 24 hrs by LC-MS/MS analysis; assay type: ADME, organism-based; settings: in vivo
# Procedure, shortened: (§2)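 Single-dose PK in male ICR mice (n = 6): 10 mg/kg iv or 30 mg/kg po, vehicle 5% DMSO/95% saline. Blood (30 μL) by catheter at 0, 5, 15, 30 min and 1, 2, 4, 6, 8, 24 h; plasma by centrifugation, stored −80 °C, measured by LC–MS/MS. Parameters from noncompartmental analysis, mean SD.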
# [3] = Induction of apoptosis in human 921 cells assessed as early apoptotic cells at 15 uM after 48 hrs by Annexin-V-FITC/propidium iodide staining based flow cytometry (reference value: 3.39%); assay type: functional
# [4] = Half life in ICR mouse at 30 mg/kg, po measured upto 24 hrs by LC-MS/MS analysis; assay type: ADME, organism-based; settings: in vivo; procedure, shortened: as §1
# MP41 [5] = assay: Inhibition of cell migration in human MP41 cells at 15 uM incubated for 48 hrs by transwell migration assay; assay type: functional, cell-based
# Procedure, shortened: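 Transwell migration: 92.1 and MP41 cells (RPMI-1640, 10% FBS) seeded 1 × 10⁴/well in upper chamber in serum-free medium, 20% FBS medium below; overnight at 37 °C, then compound for 48 h. Non-migrated cells swabbed off; lower cells crystal violet-stained 30 min, counted by light microscopy. Mean SD of three independent experiments.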
# [6] = Induction of apoptosis in human MP41 cells assessed as early apoptotic cells at 15 uM after 48 hrs by Annexin-V-FITC/propidium iodide staining based flow cytometry (reference value: 2.96%); assay type: functional
# [7] = AUC(0 to t) in ICR mouse at 30 mg/kg, po measured upto 24 hrs by LC-MS/MS analysis; assay type: ADME, organism-based; set-up: route oral, dose 30 mg/kg, time <=24; settings: in vivo; procedure, shortened: as §1
# [8] = molecular target: T1, GNAQ/GNA11 (Homo sapiens) (UniProt P50148+P29992); assay: Inhibition of Galphaq/11 in human MP41 cells assessed as reduction in ERK phosphorylation at 15 to 30 uM after 48 hrs by Western blot analysis; assay type: cell-based; settings: dose 15-30 µM
# T1 sequence (P29992 whole entry, looked up): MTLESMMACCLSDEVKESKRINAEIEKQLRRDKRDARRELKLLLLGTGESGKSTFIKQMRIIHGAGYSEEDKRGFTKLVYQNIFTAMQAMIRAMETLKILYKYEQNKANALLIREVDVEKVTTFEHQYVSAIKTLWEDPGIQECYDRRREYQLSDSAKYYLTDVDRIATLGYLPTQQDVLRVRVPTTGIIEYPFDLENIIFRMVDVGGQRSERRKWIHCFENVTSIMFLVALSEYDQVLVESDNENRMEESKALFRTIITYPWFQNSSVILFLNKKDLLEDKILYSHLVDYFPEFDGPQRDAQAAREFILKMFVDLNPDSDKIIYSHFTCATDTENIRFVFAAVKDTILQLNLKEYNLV
# T1 sequence (P50148 whole entry, looked up): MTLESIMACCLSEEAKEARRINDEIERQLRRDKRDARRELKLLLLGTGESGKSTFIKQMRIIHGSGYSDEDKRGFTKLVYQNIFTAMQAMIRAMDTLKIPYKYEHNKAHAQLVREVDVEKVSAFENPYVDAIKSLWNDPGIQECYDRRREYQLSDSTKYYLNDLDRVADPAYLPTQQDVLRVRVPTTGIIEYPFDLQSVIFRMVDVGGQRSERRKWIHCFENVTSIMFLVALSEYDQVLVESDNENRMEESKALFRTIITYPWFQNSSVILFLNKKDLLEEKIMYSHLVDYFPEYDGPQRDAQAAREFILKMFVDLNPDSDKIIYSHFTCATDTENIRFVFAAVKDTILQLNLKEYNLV
# Procedure, shortened: (§3)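 92.1 and MP41 cells plated overnight, then exposed to compound 48 h. Lysed in ice-cold buffer and protein quantified by BCA. Resolved on 8−12% SDS−PAGE and transferred to PVDF. Probed for p-YAP Ser127, total YAP, p-ERK1/2 Thr202/Tyr204 and total ERK1/2, with GAPDH as loading control. ECL detection, triplicate.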
# [9] = Toxicity in nude BALB/c mouse xenografted with human MP41 cells assessed as morphological changes in lung tissue at 10 to 30 mg/kg, ip administered once daily for 21 days and measured every 3 days by HE staining based assay; assay type: organism-based; settings: in vivo, 504 h, dose 10-30 mg/kg, time 21 day
# Procedure, shortened: (§4)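 Nude BALB/c mice bearing serially passaged MP41 tumour slices (tertiary recipients, n = 8/group, randomized) dosed ip daily for 21 days at 10 or 30 mg/kg/d or vehicle. Body weight monitored every 3 days. Tissues collected at sacrifice, fixed in 4% paraformaldehyde 24 h, paraffin-embedded, H&E stained, viewed at ×100.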
# [10] = Induction of apoptosis in human MP41 cells assessed as necrotic cells at 30 uM after 48 hrs by Annexin-V-FITC/propidium iodide staining based flow cytometry (reference value: 0.11%); assay type: functional
# [11] = Toxicity in nude BALB/c mouse xenografted with human MP41 cells assessed as morphological changes in spleen tissue at 10 to 30 mg/kg, ip administered once daily for 21 days and measured every 3 days by HE staining based assay; assay type: organism-based; settings: in vivo, 504 h, dose 10-30 mg/kg, time 21 day; procedure, shortened: as §4
# [12] = molecular target: T1, GNAQ/GNA11 (Homo sapiens); assay: Inhibition of Galphaq/11 in human MP41 cells assessed as induction of YAP phosphorylation at 5 to 15 uM after 48 hrs by Western blot analysis; assay type: cell-based; settings: dose 5-15 µM; procedure, shortened: as §3
# [13] = Induction of apoptosis in human MP41 cells assessed as necrotic cells at 15 uM after 48 hrs by Annexin-V-FITC/propidium iodide staining based flow cytometry (reference value: 0.11%); assay type: functional
# [14] = Antitumor activity against human MP41 cells xenografted in nude BALB/c mouse assessed as tumor growth inhibition at 10 mg/kg, ip administered for once daily for 21 days and measured every 3 days; assay type: functional; settings: 504 h, time 21 day, read-out: TGI
# Procedure, shortened: (§5)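 MP41 tumours were passaged subcutaneously mouse-to-mouse in nude BALB/c mice (6−8 weeks, 20−25 g). Tertiary recipients randomized, n = 8/group, given 10 or 30 (mg/kg)/d ip or vehicle for 21 days. Tumour size (V = A × B² × π/6, caliper) and body weight taken every 3 days; tumours excised and weighed on day 22. TGI computed versus the vehicle group.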
# [15] = AUC(0 to t) in ICR mouse at 10 mg/kg, iv measured upto 24 hrs by LC-MS/MS analysis; assay type: ADME, organism-based; set-up: route intravenous, dose 10 mg/kg, time <=24; settings: in vivo; procedure, shortened: as §1
# MP41 [16] = assay: Inhibition of cell invasion in human MP41 cells at 5 to 15 uM incubated for 48 hrs by transwell assay; assay type: functional, cell-based; settings: dose 5-15 µM
# Procedure, shortened: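 92.1 or MP41 cells (1 × 10⁴/well) seeded in serum-free medium in the upper transwell chamber, with 20% FBS medium below. Left overnight, then treated 48 h. Non-migrated cells swabbed off; cells on the lower side stained with crystal violet 30 min and counted by light microscopy (×40 for migration, ×100 for invasion). Mean ± SD, n = 3.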
# MP41 [17] = assay: Antiproliferative activity against human MP41 cells assessed as inhibition of cell growth at 15 to 30 uM by CCK8 assay; assay type: functional, cell-based; settings: dose 15-30 µM, time 24-96 hrs, TDE = time-dependent effect
# [18] = Induction of apoptosis in human 921 cells assessed as late apoptotic cells at 5 uM after 48 hrs by Annexin-V-FITC/propidium iodide staining based flow cytometry (reference value: 2.52%); assay type: functional
# [19] = (§6) Antiproliferative activity against human MP41 cells assessed as inhibition of cell growth after 72 hrs by CCK8 assay; assay type: functional, cell-based; settings: MP41, 72 h
# Procedure, shortened: (§7)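 92.1 or MP41 cells in RPMI-1640 with 10% FBS were seeded at 3 × 10³ cells/well. Exposed to serial concentrations for 72 h at 37 °C, 5% CO₂. CCK-8 added for 1−4 h, absorbance read at 450 nm. IC₅₀ from concentration−response curve fit, mean ± SD.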
# MP41 [20] = assay: as §6; assay type: functional, cell-based; procedure, shortened: as §7
# [21] = Tmax in ICR mouse at 30 mg/kg, po measured upto 24 hrs by LC-MS/MS analysis; assay type: ADME, organism-based; settings: in vivo; procedure, shortened: as §2
# [22] = Antitumor activity against human MP41 cells xenografted in nude BALB/c mouse assessed as tumor growth inhibition at 30 mg/kg, ip administered for once daily for 21 days and measured every 3 days; assay type: functional; settings: 504 h, time 21 day, read-out: TGI; procedure, shortened: as §5
structure (smiles),measurement,setting,value
CC[C@@H](C)[C@H](N)C(=O)N1CCn2cc(-c3ccccc3)nc2[C@@H]1CC1CCCCC1,Activity,921,inactive
same,Cmax,[1],2890 ng/mL
same,MRT last at 24 h,[2],55.8 min
same,Activity,[3],13.1%
same,half-life,[4],84.6 min
same,inhibition,MP41 [5],Active
same,Activity,[6],5.32%
same,AUC(0-t) at 24 h,[7],5940 ng·h/mL
same,inhibition,[8],Active
same,Activity,[9],Non-Toxic
same,Activity,[10],0.27%
same,Activity,[11],Non-Toxic
same,inhibition,[12],Active
same,Activity,[13],0.09%
same,inhibition in vivo at 10 mg/kg,[14],65.4%
same,AUC(0-t) at 24 h,[15],2140 ng·h/mL
same,inhibition,MP41 [16],Active
same,Activity,MP41 [17],Tde
same,Activity,[18],3.4%
same,IC50,[19],24.8 µM
same,Activity,MP41 [20],Dose-Dependent Effect
same,Tmax,[21],25.2 min
same,inhibition in vivo at 30 mg/kg,[22],99%
